This is an account of results in ChEMBL document CHEMBL1124369, “Pyrido[3,4-e]-1,2,4-triazines and related heterocycles as potential antifungal agents” (1989).

Assay [1] deals with Kluyveromyces marxianus. Nature of the assay: Antifungal activity against Candida pseudotropicalis. It is filed as functional. The procedure, abridged: (§1)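 Agar dilution MIC. Twofold serial drug dilutions in yeast nitrogen base medium with 1% dextrose, 0.15% asparagine and 1.5% agar. Agar surfaces inoculated using a Steers multiple inocula replicator, then incubated at 35 °C for 24-48 h. MIC was recorded as the lowest concentration inhibiting visible growth. Amphotericin B, miconazole and nystatin served as controls.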

Assay [2] concerns Candida tropicalis. Nature of the assay: Antifungal activity against Candida tropicalis. It is filed as functional. In short, it runs like this:
as §1

Assay [3] deals with Mucor fragilis. Nature of the assay: Antifungal activity against Mucor fragilis. It is filed as functional. In short, it runs like this:
as §1

The test system of assay [4] is Candida albicans. Briefly: Antifungal activity against Candida stellatoidea. It is filed as functional. The procedure, abridged: as §1
The subject of assay [5] is Diutina rugosa. Briefly: Antifungal activity against Candida rugosa. It is filed as functional. The procedure, abridged:
as §1

For assay [6], the system named is Candida albicans. Nature of the assay: Antifungal activity against Candida albicans. It is filed as functional. In short, it runs like this: as §1
The test system of assay [7] is Aspergillus niger. Briefly: Antifungal activity against Aspergillus niger. It is filed as functional. The procedure, abridged: as §1
The subject of assay [8] is Trichophyton benhamiae. Briefly: Antifungal activity against Trichophyton mentagrophytes. The assay is classed as functional, trychophyton mentagrophytes. In short, it runs like this: as §1
Assay [9] relates to Trichophyton rubrum. Briefly: Antifungal activity against Trichophyton rubrum. It is filed as functional. The procedure, abridged: as §1
Assay [10] has as its system Aspergillus niger. Briefly: Antifungal activity against Aspergillus niger; Range is 64-128. It is filed as functional. The procedure, abridged:
as §1

Assay [11] deals with Candida parapsilosis. Briefly: Antifungal activity against Candida parapsilosis. Particulars: Lodderomyces parapsilosis. It is filed as functional. The procedure, abridged:
as §1

In assay [12] the test system is Trichophyton rubrum. Briefly: Antifungal activity against Trichophyton rubrum; Range is 2-4. It is filed as functional. In short, it runs like this:
as §1

In assay [13] the test system is Aspergillus niger. Briefly: Antifungal activity against Aspergillus niger; Range is 32-64. It is filed as functional. In short, it runs like this: as §1
The subject of assay [14] is Trichophyton benhamiae. Briefly: Antifungal activity against Trichophyton mentagrophytes; Range is 32-64. It is filed as functional, trychophyton mentagrophytes. The procedure, abridged:
as §1

For assay [15], the system named is Trichophyton rubrum. Briefly: Antifungal activity against Trichophyton rubrum; Range is 8-32. It is filed as functional.
Assay [16] concerns Trichophyton benhamiae. Nature of the assay: Antifungal activity against Trichophyton mentagrophytes; Range is 64-128. It is filed as functional, trychophyton mentagrophytes. The procedure, abridged: as §1
The subject of assay [17] is Trichophyton rubrum. Briefly: Antifungal activity against Trichophyton rubrum; Range is 64-128. The assay is classed as functional.

≈ marks a conversion by molar mass, not a printed value.

By MIC is commonly meant the least concentration at which growth counts as inhibited. Low readings indicate a more susceptible organism, high ones a less susceptible organism. For the compound `c1ccc2cc(-c3nnc4ccncc4n3)ccc2c1`, the MIC was 128 µg/mL (≈ 496 µM) in assay [1]; 128 µg/mL (≈ 496 µM) in [2]; 128 µg/mL (≈ 496 µM) in assay [3]; > 128 µg/mL in [4]; > 128 µg/mL in assay [5]; 128 µg/mL (≈ 496 µM) in [6]. The lowest concentration to inhibit growth in assay [7] (MIC) was 128 µg/mL (≈ 496 µM).
As for `Cc1nc(C)c2nc(-c3ccncc3)nnc2c1N`, the minimum inhibitory concentration (MIC) in [8] worked out at 32 µg/mL (≈ 127 µM); in [1], 128 µg/mL (≈ 507 µM); in assay [9], 16 µg/mL (≈ 63.4 µM); in assay [2], 128 µg/mL (≈ 507 µM); in [10], 64 µg/mL (≈ 254 µM); in [3], 64 µg/mL (≈ 254 µM). Further, the MIC in assay [4] is > 128 µg/mL; in [5], > 128 µg/mL; in assay [6], 128 µg/mL (≈ 507 µM).
Turning to `Fc1ccccc1-c1nnc2ccncc2n1`, the MIC in assay [8] is 8 µg/mL (≈ 35.4 µM); in assay [1], 32 µg/mL (≈ 141 µM); in assay [11] it was 32 µg/mL (≈ 141 µM); in [2] it was 32 µg/mL (≈ 141 µM); in [3], 64 µg/mL (≈ 283 µM); in [12], 2 µg/mL (≈ 8.84 µM). In addition, the MIC turned out to be 32 µg/mL (≈ 141 µM) in [4], 16 µg/mL (≈ 70.7 µM) in [5], 32 µg/mL (≈ 141 µM) in assay [6] and 16 µg/mL (≈ 70.7 µM) in assay [7].
On to `c1ccc2nc(-c3nnc4ccncc4n3)cnc2c1`, for which the minimal inhibitory concentration (MIC) in [1] is 8 µg/mL (≈ 30.7 µM); in [2], 8 µg/mL (≈ 30.7 µM); in [3], 32 µg/mL (≈ 123 µM); in assay [4] it was 32 µg/mL (≈ 123 µM); in assay [5], 32 µg/mL (≈ 123 µM); in assay [6], 8 µg/mL (≈ 30.7 µM). This compound gave an MIC in assay [7] of 32 µg/mL (≈ 123 µM).
Consider `CCOc1ccc(-c2nnc3ccncc3n2)cc1`, for which the minimum inhibitory concentration (MIC) in assay [1] is 64 µg/mL (≈ 254 µM); in assay [2] it was 64 µg/mL (≈ 254 µM); in assay [10] it was 64 µg/mL (≈ 254 µM); in assay [3] it was 128 µg/mL (≈ 507 µM); in assay [4], > 128 µg/mL; in assay [5], > 128 µg/mL. Also, in assay [6], it took 64 µg/mL (≈ 254 µM) to inhibit growth (MIC).
Consider `Cc1nnc2ncccc2n1`, for which the minimum inhibitory concentration (MIC) came out at 128 µg/mL (≈ 876 µM) in assay [8]; 128 µg/mL (≈ 876 µM) in assay [1]; 64 µg/mL (≈ 438 µM) in assay [11]; 128 µg/mL (≈ 876 µM) in [9]; 128 µg/mL (≈ 876 µM) in assay [2]; 32 µg/mL (≈ 219 µM) in [13]. Moreover, it took 128 µg/mL (≈ 876 µM) to inhibit growth in assay [6] (MIC).
With `CC1N=Nc2ncccc2N1` (stereo not drawn), the minimal inhibitory concentration (MIC) in [14] was found to be 32 µg/mL (≈ 216 µM); in assay [1] it was 64 µg/mL (≈ 432 µM); in assay [11] it was 64 µg/mL (≈ 432 µM); in assay [2], 64 µg/mL (≈ 432 µM); in [13], 32 µg/mL (≈ 216 µM); in [6], 64 µg/mL (≈ 432 µM). In addition, in assay [15], the MIC worked out at 8 µg/mL (≈ 54 µM).
Consider `CCCCCCCCCCCCCCCCCc1nnc2ccncc2n1`, for which the MIC is 128 µg/mL (≈ 345 µM) in assay [1]; 128 µg/mL (≈ 345 µM) in assay [2]; 128 µg/mL (≈ 345 µM) in assay [3]; > 128 µg/mL in assay [4]; > 128 µg/mL in [5]; 128 µg/mL (≈ 345 µM) in [6]. For the same compound, in assay [7], inhibition of growth (MIC) required 128 µg/mL (≈ 345 µM).
Turning to `CC1(C)N=Nc2ccncc2N1`, the minimal inhibitory concentration (MIC) in [8], in assay [1], in assay [11], in assay [9], in assay [2] and in [6] was 128 µg/mL (≈ 789 µM) throughout. The same compound gave an MIC in [7] of 128 µg/mL (≈ 789 µM).
With `CC1(C)N=Nc2c(cnc3ccccc23)N1`, the MIC is 128 µg/mL (≈ 603 µM) in assay [1]; 128 µg/mL (≈ 603 µM) in [11]; 64 µg/mL (≈ 302 µM) in assay [16]; 128 µg/mL (≈ 603 µM) in assay [2]; 128 µg/mL (≈ 603 µM) in assay [6]; 64 µg/mL (≈ 302 µM) in assay [17]. This compound showed an MIC in assay [7] of 128 µg/mL (≈ 603 µM).
For `CC(C)(C)c1ccc(-c2nnc3ccncc3n2)cc1`, the MIC is 128 µg/mL (≈ 484 µM) in assay [1]; 128 µg/mL (≈ 484 µM) in [2]; 128 µg/mL (≈ 484 µM) in assay [3]; > 128 µg/mL in assay [4]; > 128 µg/mL in [5]; 128 µg/mL (≈ 484 µM) in assay [6]. This compound also returned a minimum inhibitory concentration (MIC) in assay [7] of 128 µg/mL (≈ 484 µM).
Turning to `CN1CCN(/C=C/c2nnc3ccncc3n2)CC1`, the minimum inhibitory concentration (MIC) in [1] came out at 128 µg/mL (≈ 499 µM); in assay [2] it was 128 µg/mL (≈ 499 µM); in assay [10], 64 µg/mL (≈ 250 µM); in assay [3], 128 µg/mL (≈ 499 µM); in assay [4], 32 µg/mL (≈ 125 µM); in [5], 32 µg/mL (≈ 125 µM). The compound also had an MIC in [6] of 128 µg/mL (≈ 499 µM).
In the case of `CN(C)/C=C/c1nnc2ccncc2n1`, the minimal inhibitory concentration (MIC) in [1] worked out at 128 µg/mL (≈ 636 µM); in assay [2] it was 128 µg/mL (≈ 636 µM); in assay [10], 64 µg/mL (≈ 318 µM); in assay [3] it was 64 µg/mL (≈ 318 µM); in [4] it was 16 µg/mL (≈ 79.5 µM); in assay [5] it was 16 µg/mL (≈ 79.5 µM). This compound also displayed a minimum inhibitory concentration (MIC) in assay [6] of 64 µg/mL (≈ 318 µM).
`c1ccc(-c2nnc3ccccc3n2)cc1`: the minimum inhibitory concentration (MIC) in assay [1] came to 128 µg/mL (≈ 618 µM); in assay [9] it was 64 µg/mL (≈ 309 µM); in assay [2], 128 µg/mL (≈ 618 µM); in assay [4] it was 128 µg/mL (≈ 618 µM); in assay [5] it was 128 µg/mL (≈ 618 µM); in assay [6], 64 µg/mL (≈ 309 µM). Moreover, in assay [7], 128 µg/mL (≈ 618 µM) was the least that counted as inhibitory (MIC).
